The source of these data is ChEMBL document CHEMBL5543129, “Peptide Inhibitor Targeting the Extraterminal Domain in BRD4 Potently Suppresses Breast Cancer Both In Vitro and In Vivo” (J Med Chem, 2024).

Activity calls are given as the source filed them. The rule behind the calls is not given here. Square brackets hold non-standard residues; d marks the D form. Peptide text beside a SMILES is read from it. Hyp = O=C(O)[C@@H]1C[C@@H](O)CN1; Ahx = NCCCCCC(=O)O

The test system of data set [1] is Mus musculus. Nature of the data set: Downregulation of N-myc mRNA expression in BALB/c mouse tumor xenografted with human MDA-MB-231 cells at 25 mg/kg, ip administered every 2 days by RT-qPCR analysis. Format: functional, organism-based. A general note: In xenograft studies the graft and the host belong to different species.
The test system of data set [2] is MCF7. As to the kind of experiment: Inhibition of cell migration in human MCF7 cells at 10 uM incubated for 24 hrs in presence of JMJD6 inhibitor by inverted microscopic analysis. It is filed as functional, cell-based. An outline of the steps: (§1)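 Cells are seeded at 5 × 10^5/well and scratched at 80–90% confluence. They are kept in serum-free medium with peptide (10 μM); partner agents are JQ1 5 μM, iJMJD6 10 μM, or ICI 2.5 μM. Wound area is imaged by inverted microscope at 0 and 12 or 24 h. Wound closure % = (A0−A1)/A0 × 100. Three biological repeats.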

Data set [3] is described as follows: Toxicity in BALB/c mouse xenografted with human MCF7 cells assessed as change in kidney weight at 12.5 mg/kg, ip administered every 2 days in presence of 50 mg/kg JQ1. To be noted: in vivo, 48 h. Format: organism-based.
A short description of data set [4]: Toxicity in BALB/c mouse xenografted with human MCF7 cells assessed as change in heart weight at 12.5 mg/kg, ip administered every 2 days in presence of 50 mg/kg JQ1. It is filed as organism-based. To be noted: in vivo, 48 h.
Data set [5] deals with MCF7. Nature of the data set: Inhibition of colony formation in human MCF7 cells at 10 uM incubated for 2 weeks in presence of JMJD6 inhibitor by crystal violet staining based assay. It is filed as functional, cell-based. An outline of the steps:
(§2)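 Cells are seeded at 1 × 10^3/well and treated with peptide (10 μM) for 2 weeks, alone or with JQ1 5 μM, iJMJD6 10 μM, ICI 2.5 μM, or tamoxifen 3 μM (tamoxifen-resistant lines). Colonies are stained with crystal violet, dissolved in 10% acetic acid, and read at 590 nm. Three biological repeats.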

Data set [6] concerns MCF7. Nature of the data set: Inhibition of colony formation in human MCF7 cells at 10 uM incubated for 2 weeks by crystal violet staining based assay. It is filed as functional, cell-based. A digest of the protocol: as §2
Data set [7] relates to MCF7. Nature of the data set: Antiproliferative activity against human MCF7 cells at 10 uM incubated for 1 week in presence of tamoxifen by CellTiter 96 Aqueous One Solution based assay. It is filed as functional, cell-based. To be noted: time 1.0 weeks. An outline of the steps:
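Tamoxifen-resistant MCF7 or T47D cells treated with peptide (10 μM) or tamoxifen (3 μM), alone or combined. Viability read by MTS reagent, 1 h at 37 °C, A490.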

Data set [8] is described as follows: Downregulation of CCND1 protein expression in human MDA-MB-231 cells assessed as fold change in remaining CCND1 level at 10 uM incubated for 24 hrs by immunoblotting analysis (reference value: 1). It is filed as functional. A digest of the protocol:
(§3)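 Cells treated with peptide (10 μM) for 24 h. Lysates in Tris/NaCl/EDTA/1% Triton X-100, run on 10% SDS-PAGE and immunoblotted with ECL detection. β-actin as loading control. Three repeats, quantified against untreated cells.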
On the technique in general: In western blotting, separated proteins are transferred to a membrane and probed.

Data set [9] in a line: Downregulation of JMJD6 protein expression in human MCF7 cells assessed as fold change in remaining JMJD6 level at 10 uM incubated for 24 hrs by immunoblotting analysis (reference value: 1). It is filed as functional. A digest of the protocol:
as §3

Data set [10] deals with Mus musculus. Nature of the data set: Downregulation of N-myc mRNA expression in BALB/c mouse tumor xenografted with human MCF7 cells at 25 mg/kg, ip administered every 2 days by RT-qPCR analysis. It is filed as functional, organism-based.
Data set [11] is described as follows: Toxicity in BALB/c mouse xenografted with human MCF7 cells assessed as change in heart at 12.5 mg/kg, ip administered every 2 days in presence of 12.5 mg/kg JMJD6 inhibitor. To be noted: in vivo, 48 h. It is filed as organism-based. A digest of the protocol:
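Female BALB/c nude mice carried MCF7 xenografts (5 × 10^6 cells sc, E2 10–2 M brushed every 2 days) and were randomized at about 50 mm3. Peptide was given at 12.5 mg/kg ip every 2 days, and iJMJD6 (DMSO/PBS 1:20) at 12.5 mg/kg ip every other day, alone or combined. Body and organ weights were recorded.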

The subject of data set [12] is MCF7. Nature of the data set: Antitumor activity against human MCF7 cells xenografted in BALB/c nude mouse assessed as reduction in tumor weight at 12.5 mg/kg, ip administered every 2 days in presence of 12.5 mg/kg JMJD6 inhibitor. It is filed as functional, organism-based. An outline of the steps:
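Female BALB/c nude mice given 5 × 10^6 cells sc (MCF7 mice with E2 10^-2 M every 2 days), randomised at ~50 mm3. Peptide 12.5 mg/kg ip (saline) every 2 days, plus JQ1 50 mg/kg ip (DMSO/10% HPBCD 1:10) every 2 days or iJMJD6 12.5 mg/kg ip (DMSO/PBS 1:20). Caliper volume every 2 days; tumours weighed at the end.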

The test system of data set [13] is T47D. As to the kind of experiment: Inhibition of cell migration in human T47D cells at 10 uM incubated for 24 hrs in presence of fulvestrant by inverted microscopic analysis. Format: functional, cell-based. An outline of the steps: as §1
Data set [14] has as its system MDA-MB-231. Nature of the data set: Downregulation of c-Myc gene expression in human MDA-MB-231 cells at 10 uM incubated for 6 hrs by RT-qPCR analysis. It is filed as functional, cell-based. An outline of the steps:
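Cells treated with peptide (10 μM) for 6 h; c-Myc, N-myc and CCND1 mRNA measured by RT-qPCR. Three biological repeats.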

The nature of data set [15]: Toxicity in BALB/c mouse xenografted with human MCF7 cells assessed as change in spleen weight at 12.5 mg/kg, ip administered every 2 days in presence of 50 mg/kg JQ1. Format: organism-based. To be noted: in vivo, 48 h.
In data set [16] the test system is MDA-MB-231. As to the kind of experiment: Antiproliferative activity against human MDA-MB-231 cells at 10 uM incubated for 1 week in presence of 5 uM JQ1 by CellTiter 96 Aqueous One Solution based assay. It is filed as functional, cell-based. To be noted: time 1.0 weeks. A digest of the protocol:
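Cells seeded at 2 × 10^3/well and treated with peptide (10 μM) alone or combined with JQ1 (5 μM), iJMJD6 (10 μM) or ICI (2.5 μM), as the line states. Viability read by MTS reagent, 1 h at 37 °C, A490. Three biological repeats.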

Data set [17] relates to T47D. As to the kind of experiment: Inhibition of colony formation in human T47D cells at 10 uM incubated for 2 weeks in presence of fulvestrant by crystal violet staining based assay. Format: functional, cell-based. An outline of the steps:
as §2

Data set [18] can be described thus: Toxicity in BALB/c mouse xenografted with human […] assessed as body weight loss at 25 mg/kg, ip administered every 2 days. It is filed as organism-based. To be noted: in vivo, 48 h. An outline of the steps: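 Female BALB/c nude mice (4–6 weeks) received 5 × 10^6 MCF7 cells sc in PBS, with estrogen (E2, 10–2 M) brushed on the neck every 2 days. Mice were randomized at about 50 mm3 tumor volume. Peptide in normal saline was given ip at 25 mg/kg every 2 days. Body weight was monitored.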

Data set [19] can be described thus: Downregulation of c-Myc protein expression in human MCF7 cells assessed as fold change in remaining c-Myc level at 10 uM incubated for 24 hrs by immunoblotting analysis (reference value: 1). Format: functional. A digest of the protocol:
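Cells (MCF7 or MDA-MB-231 in DMEM, 10% FBS, 37 °C, 5% CO2) are treated with peptide for 24 h. Lysates are taken in Tris/NaCl/EDTA/1% Triton buffer and run on 10% SDS-PAGE. Immunoblots are normalised to β-actin loading control; three repeats.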

For data set [20], the system named is Mus musculus. As to the kind of experiment: Downregulation of BRD4 mRNA expression in BALB/c mouse tumor xenografted with human MCF7 cells at 25 mg/kg, ip administered every 2 days by RT-qPCR analysis. It is filed as functional, organism-based.

Take `CC[C@H](C)[C@H](NC(=O)[C@H](Cc1ccc(O)cc1)NC(=O)[C@@H]1C[C@@H](O)CN1C(=O)[C@H](C)NC(=O)[C@@H](NC(=O)CCCCCNC(=O)[C@H](CCC(=O)O)NC(=O)CNC(=O)[C@H](CS)NC(=O)[C@H](CCCCN)NC(=O)[C@H](Cc1ccccc1)NC(=O)[C@H](CCCCN)NC(=O)[C@H](CCC(N)=O)NC(=O)[C@H](CC(N)=O)NC(=O)[C@H](CCCNC(=N)N)NC(=O)[C@H](CCCNC(=N)N)NC(=O)[C@H](CCCNC(=N)N)NC(=O)[C@H](CCCNC(=N)N)NC(=O)[C@H](CCC(N)=O)NC(=O)[C@H](CCCNC(=N)N)NC(=O)[C@H](CCCNC(=N)N)NC(=O)[C@H](CCCCN)NC(=O)[C@H](CCCCN)NC(=O)[C@H](CCCNC(=N)N)NC(=O)CNC(=O)[C@@H](N)Cc1ccc(O)cc1)[C@@H](C)CC)C(=O)O` (H-YGRKKRRQRRRRNQKFKCGE[Ahx]IA[Hyp]YI-OH): the result in the data set with Mus musculus [1], with MCF7 [7], in the data set on Mus musculus [10], in the data set with MCF7 [12], in the data set on MDA-MB-231 [14] and with MDA-MB-231 [16] was Active. Also, the inhibition result in the data set with MCF7 [2], in the data set on MCF7 [5], in the data set on MCF7 [6], in the data set with T47D [13] and with T47D [17] was “Active” in each case. Further, the Activity entry in data set [3], in data set [4], in [11], in data set [15] and in data set [18] was “Non-Toxic” throughout. Further, the “fold change (FC)” value in data set [8] was 0.62; in [9] it was 0.5; in data set [19], 0.72. For the same compound, the result in the data set on Mus musculus [20] was inactive.
H-YGRKKRRQRRRRNQKFKCGE-OH: the outcome in the data set with Mus musculus [1], with MCF7 [7], in the data set with Mus musculus [10], in the data set on MCF7 [12], in the data set with MDA-MB-231 [14] and with MDA-MB-231 [16] was Active. Besides, the inhibition entry in the data set on MCF7 [2], in the data set with MCF7 [5], in the data set with MCF7 [6], in the data set on T47D [13] and in the data set with T47D [17] was “Active” in each case. Further, the Activity entry in data set [3], in data set [4], in data set [11], in data set [15] and in data set [18] was “Non-Toxic” each time. The “fold change (FC)” value in data set [8] was 0.67; in data set [9], 0.91; in [19] it was 0.69. The outcome with Mus musculus [20] was inactive.
